hERG protect: compounds protecting human hERG from proarrhythmic drug block | CHO-hERG, FluxOR thallium flux, dofetilide IC70 present | activation (rescue from dofetilide block), less the hit threshold, % at 10 µM | 310,000 compounds, 0.51% hits | AID 1511;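 active = activation above the mean of controls blocked by dofetilide plus 5 SD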;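 also: thallium influx through hERG after potassium depolarization seen as dye fluorescence rise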
KCNK9 block: blocks the human KCNK9 two-pore domain potassium channel. Q9NPC2. HEK293 KCNK9, FluxOR thallium flux fluorescence; stronger effect = lower value. B-score at 10 µM. 310,000 compounds, 1.2% hits;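 active = ratio B-score over 3 SD below the library mean, with starting fluorescence within 5 SD of its mean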;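 also: negative B-score means less thallium flux so channel inhibition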
KCNQ1 block: blocks the human KCNQ1 potassium channel | CHO-K1 KCNQ1, FluxOR thallium flux fluorescence; stronger effect = higher value | B-score at 10 µM | 310,000 compounds, 1.3% hits | AID 2642;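 active = compounds whose thallium flux B-score, printed positive for inhibition, exceeds three library SD while starting fluorescence stays within three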;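 also: channel opened by potassium depolarization with thallium stimulus after 20 min compound exposure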
Target sequence (P51787 whole entry, looked up): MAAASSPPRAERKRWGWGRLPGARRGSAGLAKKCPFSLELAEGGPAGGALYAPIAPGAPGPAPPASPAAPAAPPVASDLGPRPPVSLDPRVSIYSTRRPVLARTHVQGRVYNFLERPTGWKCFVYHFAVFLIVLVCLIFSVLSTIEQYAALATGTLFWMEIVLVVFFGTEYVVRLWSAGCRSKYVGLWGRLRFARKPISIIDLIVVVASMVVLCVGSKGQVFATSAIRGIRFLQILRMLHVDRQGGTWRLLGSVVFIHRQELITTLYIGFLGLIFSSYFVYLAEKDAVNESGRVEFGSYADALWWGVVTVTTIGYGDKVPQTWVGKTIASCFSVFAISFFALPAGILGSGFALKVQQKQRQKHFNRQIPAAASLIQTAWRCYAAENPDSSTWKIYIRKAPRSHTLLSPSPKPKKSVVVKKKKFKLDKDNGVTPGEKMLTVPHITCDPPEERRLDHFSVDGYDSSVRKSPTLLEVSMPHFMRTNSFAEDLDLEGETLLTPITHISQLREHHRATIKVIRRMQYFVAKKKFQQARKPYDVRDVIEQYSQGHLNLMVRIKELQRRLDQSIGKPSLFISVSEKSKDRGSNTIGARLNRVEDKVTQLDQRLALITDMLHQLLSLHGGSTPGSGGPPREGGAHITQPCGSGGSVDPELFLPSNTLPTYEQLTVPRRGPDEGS
KCC2 mod: modulates chloride dependent transport by human KCC2 | KCC2 cells, thallium flux FluoZin-2 fluorescence | 190,000 compounds, 2.2% hits | B-score of Tl+ flux slope (higher = more flux/activation; lower = inhibition) at 10 µM | AID 1456;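 active = thallium flux slope and its plate-corrected score both differing from the plate sample mean at a set confidence after two filtering rounds, in either direction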;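 also: slope of fluorescence scaled to starting intensity during 10 to 20 s after thallium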
KCNQ1 pot: potentiators or activators of human KCNQ1 potassium channel; P51787; CHO-K1 KCNQ1, thallium flux FluxOR fluorescence; stronger effect = higher value; B-score at 10 µM; 310,000 compounds, 0.35% hits;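 active = fluorescence ratio B-score, a plate-corrected score, at least three library SD, with initial intensity B-score within 5 SD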
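Assay system: CHO-K1 cells stably expressing KCNQ1; Medium: assay buffer with matched DMSO; Also added: K+/Tl+ depolarizing stimulus; Dosing: single dose; Timing: dye 90 min, compound 20 min, room temperature; Measured by: kinetic FluxOR thallium fluorescence, 10-s 1-Hz baseline, 110-s post-stimulus read; Read-out: peak-minus-minimum fluorescence over initial fluorescence, negative-control normalized, B-scored.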
KCNK3 block: human KCNK3 channel inhibition, primary screen; O14649; CHO-KCNK3 thallium flux, FluxOR fluorescence; stronger effect = lower value; B-score at 10 µM; 340,000 compounds, 0.84% hits;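 active = B-score under library mean minus 4 SD, starting fluorescence ratio at most library mean plus 5 SD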;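 also: more negative B-score means stronger inhibition of thallium flux through KCNK3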
KCNQ1 block val: human KCNQ1 channel inhibition, validation assay; shares compounds with KCNQ1 block; KCNQ1 cell line, FluxOR thallium flux fluorescence; inhibition, % at 10 µM; 1,600 compounds, 93% hits;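 active = primary screen active, with duplicate mean exceeding buffer control mean plus 3 SD of buffer wells, cut at about 28% in these data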;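 also: 0% = buffer control ratio and 100% = XE991 inhibitor control ratio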
CHO KCNQ1 ctr: counter-screen for KCNQ1 inhibitors: effect in parental CHO cells; shares compounds with KCNQ1 block; parental CHO-K1, FluxOR thallium flux fluorescence ratio; stronger effect = lower value; zero means no signal rise above baseline; fluorescence ratio (Tl flux) at 10 µM; 1,600 compounds, 21% hits;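 active = mean of duplicate thallium-flux fluorescence ratios in parental host cells more than 5 SD below the buffer control mean, cut at about 0.38 in these data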;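 also: ratio is peak minus minimum fluorescence divided by baseline fluorescence; actives read low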
KCNQ1 APC inh: human KCNQ1 inhibition validated by electrophysiology. AID 624120. calls only at 10 µM. shares compounds with KCNQ1 block. 490 compounds, 20% hits. KCNQ1-CHO cells, automated patch clamp current;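 active = KCNQ1 current drop exceeding 3 SD of negative control wells, seen in both duplicate runs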;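 also: steady state current during a 2 s step from -80 to +40 mV; negative values mean current inhibition and positive values mean potentiation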
KCNQ2 spec: selectivity of KCNQ1 inhibitors: inhibition of rat KCNQ2 channel. shares compounds with KCNQ1 block. KCNQ2 cells, FluxOR thallium flux fluorescence. inhibition, % at 10 µM. 1,600 compounds, 71% hits;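 active = mean percent inhibition of the KCNQ2 thallium signal more than 5 SD above the buffer-only control wells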;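 also: KCNQ2 expressed in CHO cells; 0% = buffer control wells and 100% = XE-991 inhibitor control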
KCNQ1 KCNE1 spec: KCNQ1 inhibitor that also blocks human KCNQ1/KCNE1 channel | KCNQ1/KCNE1 cells, FluxOR thallium flux fluorescence | 1,600 compounds, 77% hits | shares compounds with KCNQ1 block | AID 652147 | inhibition, % at 10 µM;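 active = mean percent inhibition of duplicate wells above the buffer-only control mean plus 3 SD of those controls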;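 also: 0% = buffer only wells and 100% = XE-991 inhibitor control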
Active calls of the source: *; i = inactive; . = not tested or not shown; + = active, no number. Shown are actives, neighbours in structure and some others; about 4.1% of the full set was active somewhere.

SMILES	hERG protect	KCNK9 block	KCNQ1 block	KCC2 mod	KCNQ1 pot	KCNK3 block	KCNQ1 block val	CHO KCNQ1 ctr	KCNQ2 spec	KCNQ1 KCNE1 spec	others
COc1cccc(NC(=S)N2CCC(NC(=O)c3ccco3)CC2)c1	-5	i	i	.	i	i	.	.	.	.
Cc1ccc(CN(CC(O)COc2cccc3[nH]cc(C)c23)C(C)(C)C)cc1 (stereo not drawn)	-7	i	i	.	i	i	.	.	.	.
CCc1nc2ccccc2nc1N1CCN(S(=O)(=O)c2ccc(Cl)cc2)CC1	-4	i	i	-0.27	i	i	.	.	.	.
Cc1ccc(-c2cc3ccccc3nc2N2CCCC2)cc1	-8	i	12*	.	i	i	118*	0.43	87%*	194%*	KCNQ1 APC inh=i
O=C(Nc1cccc(Cl)c1)Nc1ccc(Br)cc1F	-13	i	9*	0.45	i	i	52*	0.55	i	i
Cc1cc(C)cc(SCc2noc(C(=O)NCc3ccccc3)c2C(=O)NCc2ccccc2)c1	-1	i	i	-1.5	i	i	.	.	.	.
O=C(c1cc(S(=O)(=O)NCc2ccco2)ccc1Br)N1CCOCC1	.	.	.	.	.	i	.	.	.	.
OC1(c2cccc(C(F)(F)F)c2)CCN(c2ncnc3c2[nH]c2ccccc23)CC1	-25	i	7*	.	i	i	134*	0.37*	119%*	146%*
O=S(=O)(NCCC1=CCCCC1)c1ccc(OC(F)(F)F)cc1	-6	i	6*	.	i	i	56*	0.43	68%*	58%*
O=S(=O)(c1cccc(NC(=S)Nc2ccc(Br)cc2Cl)c1)N1CCOCC1	-10	i	9*	1.3	i	i	0	0.56	i	i
CCOc1ccccc1NS(=O)(=O)c1cccc2nsnc12	-7	i	i	2.9	i	i	.	.	.	.
CC(C)(C)NC(=O)COC(=O)c1ccccc1Nc1ccc(SC(F)F)cc1	-9	i	6*	-0.6	i	i	119*	0.37*	109%*	158%*
CCc1ccc(N(CC(=O)Nc2nc3ccc(C)cc3s2)S(=O)(=O)c2c(C)noc2C)cc1	-5	i	9*	.	i	i	71*	0.42	73%*	138%*
COc1cc(=O)[nH]c(SC(C)C(=O)Nc2ccc3ccccc3c2)n1 (stereo not drawn)	-8	i	i	.	i	i	.	.	.	.
Cc1nc(N2CCN(C(=O)c3ccco3)CC2)c2c3c(sc2n1)CCCC3	-15	i	i	-0.42	i	i	.	.	.	.
CN1/C(=C\C=C2/SC(=S)N(CC(=O)O)C2=O)C(C)(C)c2ccccc21	-44	i	24*	i	i	i	+	0.044*	i	i
Cc1ccc(S(=O)(=O)c2ccc(Oc3cccc(C)c3)cc2)cc1	-16	i	8*	.	i	i	112*	0.41	108%*	114%*	KCNQ1 APC inh=i
CCc1nc2ccccc2c(C(=O)OCC(=O)Nc2ccc(S(=O)(=O)N3CCOCC3)cc2)c1C	-12	i	i	-1.1	i	i	.	.	.	.
COc1ccc(C(=O)c2sc3nc(C)cc(-c4cccs4)c3c2N)cc1	-23	i	6*	-1.4	i	i	195*	0.26*	i	i
CSc1ccc(S(=O)(=O)N2CCC(C(=O)NC3CC3)CC2)cc1	-9	i	i	.	i	i	.	.	.	.
CCOC(=O)c1cn[nH]c1NC(=S)Nc1ccc(Cl)cc1	-13	i	13*	-0.3	i	i	78*	0.55	76%*	54%*
O=C(O)c1ccc(NC(=S)NC(NC(=O)c2ccco2)C(Cl)(Cl)Cl)cc1 (stereo not drawn)	-10	i	i	0.31	i	i	.	.	.	.
Cc1ccccc1CSCCNC(=S)Nc1ccccc1	-14	i	8*	-1.5	i	i	62*	0.52	82%*	72%*
O=C(CN1CCSC1=O)Nc1ccc(N2CCOCC2)cc1	.	.	.	.	.	i	.	.	.	.
O=C(CSc1ccc2ccccc2c1)Nc1ccncc1	-10	i	7*	-0.61	i	i	90*	0.54	75%*	i	KCNQ1 APC inh=i
SMILES	hERG protect	KCNK9 block	KCNQ1 block	KCC2 mod	KCNQ1 pot	KCNK3 block	KCNQ1 block val	CHO KCNQ1 ctr	KCNQ2 spec	KCNQ1 KCNE1 spec	others
Cc1ccc(NC(=O)Nc2cccnc2)cc1Cl	-17	i	7*	.	i	i	66*	0.51	i	i
O=C1/C(=C\c2cc([N+](=O)[O-])ccc2O)SC(=S)N1Cc1ccc(Cl)cc1	-31	i	17*	.	i	i	165*	0.22*	i	i
CS(=O)(=O)N1N=C(c2cccs2)CC1c1ccccc1 (stereo not drawn)	-13	i	i	-0.067	i	i	.	.	.	.
CC(C)Cc1cc(C(=O)N2CCN(C(c3ccccc3)c3ccccc3)CC2)no1	-9	i	7*	0.083	i	i	136*	0.44	109%*	176%*	KCNQ1 APC inh=i
O=C(Nc1ccccc1)c1ccc(S(=O)(=O)NCc2ccco2)cc1	-7	i	i	.	i	i	.	.	.	.
CC(C)(C)c1csc(NC(=O)C2COc3ccccc3O2)n1 (stereo not drawn)	-9	i	7*	.	i	i	68*	0.52	60%*	80%*
COC(=O)c1ccsc1NC(=O)CN1CCN(c2ncccn2)CC1	-6	i	i	.	i	i	.	.	.	.
COc1ccc(NC(=S)NNC(=O)c2cccs2)cc1	-4	i	i	.	i	i	.	.	.	.
